Hits are enriched below; roughly 4.2% of the tested compounds scored in any of these assays.
ANO1 block – TMEM16A chloride channel inhibitors, primary screen, cell-based, HTS. Anoctamin-1 (Mus musculus), Q8BHY3. HEK293 TMEM16A/YFP iodide influx fluorescence, ionomycin. normalized B-score (activity score, 25-100; higher = stronger inhibition) at 10 µM. actives 1.2% (n = 310,000). AID 588511, 2011;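 active = ratio plate-corrected score three or more library SD toward inhibition, starting fluorescence score within five deviations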;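 note: score derived from kinetic fluorescence span divided by baseline fluorescence per well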
Target sequence (Q8BHY3 whole entry, looked up): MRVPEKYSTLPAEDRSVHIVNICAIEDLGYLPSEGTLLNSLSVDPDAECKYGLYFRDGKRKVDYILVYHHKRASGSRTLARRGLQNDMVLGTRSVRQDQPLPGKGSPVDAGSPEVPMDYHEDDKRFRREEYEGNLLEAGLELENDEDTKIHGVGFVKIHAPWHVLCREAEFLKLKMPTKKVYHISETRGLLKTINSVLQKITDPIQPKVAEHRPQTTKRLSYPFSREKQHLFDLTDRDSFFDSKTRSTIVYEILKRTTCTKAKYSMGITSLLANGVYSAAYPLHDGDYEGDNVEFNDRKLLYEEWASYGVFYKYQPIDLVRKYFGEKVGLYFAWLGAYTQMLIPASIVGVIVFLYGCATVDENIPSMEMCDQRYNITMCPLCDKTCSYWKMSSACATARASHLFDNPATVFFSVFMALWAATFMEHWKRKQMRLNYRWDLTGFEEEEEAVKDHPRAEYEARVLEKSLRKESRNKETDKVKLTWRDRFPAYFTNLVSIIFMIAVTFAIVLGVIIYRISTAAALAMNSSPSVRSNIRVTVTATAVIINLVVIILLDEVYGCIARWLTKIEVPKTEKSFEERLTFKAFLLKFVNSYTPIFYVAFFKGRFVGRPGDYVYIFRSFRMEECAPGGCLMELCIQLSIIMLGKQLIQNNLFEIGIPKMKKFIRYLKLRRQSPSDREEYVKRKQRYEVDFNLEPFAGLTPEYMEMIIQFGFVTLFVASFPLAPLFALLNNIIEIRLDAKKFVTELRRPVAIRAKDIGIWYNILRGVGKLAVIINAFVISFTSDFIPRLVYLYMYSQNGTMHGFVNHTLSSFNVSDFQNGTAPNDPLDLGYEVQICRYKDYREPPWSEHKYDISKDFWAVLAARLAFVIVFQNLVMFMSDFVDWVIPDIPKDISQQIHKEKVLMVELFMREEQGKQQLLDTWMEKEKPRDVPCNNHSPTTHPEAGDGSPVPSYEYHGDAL
UPR CHOP act – activators of apoptotic CHOP UPR arm, primary screen, cell-based, CHO-CHOP luciferase reporter, luminescence, uHTS; UPR activation; percent of tunicamycin response over DMSO baseline; activation, % at 10 µM; actives 0.34% (n = 330,000);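 active = at 10 µM dose, activation of 40% or more, normalized to positive control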;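 note: 100% = tunicamycin at 10 µg/mL and 0% = DMSO alone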
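System: CHO CHOP reporter cells. Amount: 500 cells per well. Buffer or medium: F12 medium, 10% FBS. Compound dosing: one dose, 10 µM in 0.5% DMSO. Incubation: 6 h compound exposure at 37 °C after overnight seeding. Technique: Steady-Glo luciferase luminescence. Benchmarks: tunicamycin and DMSO controls.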
Lipid droplet – inhibitors of hepatocyte lipid droplet formation, primary screen, imaging, high-throughput imaging, BODIPY stain; AML12 mouse hepatocytes, oleate lipid droplets; inhibition, % at 6.5 µM; actives 0.4% (n = 240,000);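 active = lipid droplet intensity inhibited by at least 50%, with more than 500 cells counted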
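System: AML12 hepatocytes (mouse). Probe or stimulus: oleic acid at 100 µM to induce lipid droplet formation. Times: overnight treatment with compound plus oleate. Detection: Image-based BODIPY and DAPI two-channel analysis. Evaluation: percent inhibition of filter-corrected integrated lipid droplet intensity per well.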
XBP1 UPR activ – activators of adaptive XBP1 UPR arm, primary screen, cell-based, CHO-XBP1 luciferase reporter, luminescence, uHTS; IRE1-XBP1 UPR activation; percent of tunicamycin response, DMSO as zero; activation, % at 20 µM; actives 0.33% (n = 330,000);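 active = versus positive control, 20 µM dose yields 30% or more activation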;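 note: 100% = tunicamycin at 10 µg/mL and 0% = DMSO only wells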
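Material: CHO-XBP1 cells stably carrying IRE1-XBP1-driven luciferase reporter | Medium: F12 with 10% serum | Compound dosing: 20 µM single concentration, DMSO 1% | Incubation: Overnight seeding at 37 °C, 6 h compound treatment at 37 °C | Detection: Steady-Glo luminescence read | Read-out basis: % activation of reporter signal versus tunicamycin and DMSO controls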
ANO1 activ – TMEM16A chloride channel activators or potentiators, primary screen, cell-based, HTS; Anoctamin-1 (Mus musculus), Q8BHY3; AID 623877, 2012; HEK293 TMEM16A/YFP-H148Q/I152L, iodide quench fluorescence; stronger effect = lower value; B-score at 10 µM; actives 0.3% (n = 340,000);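 active = fluorescence-ratio B-score plate-corrected deviation score at least 3 library SD below zero, with starting fluorescence score within 5 deviations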;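 note: channel opened by trigger with iodide after compound preincubation; score built on the fluorescence ratio of max minus min over baseline; more negative score means more quench and so TMEM16A activation or potentiation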
CHOP inh – inhibitors of CHOP promoter induction, primary screen, cell-based, unfolded protein response, luciferase reporter; inhibition, % at 10 µM; actives 3.8% (n = 220,000); CHO-K1 CHOP-promoter luciferase, tunicamycin-induced, 15-18 h;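 active = compounds that reduced the stress-induced luciferase reporter signal by more than about 70% of percent inhibition, limit read from the data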;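 note: 0% = tunicamycin plus vehicle and 100% = wells without tunicamycin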
The depositor's hits bear a star; i = inactive; ? = inconclusive; / = not tested or not shown.

SMILES	ANO1 block	UPR CHOP act	Lipid droplet	XBP1 UPR activ	ANO1 activ	CHOP inh
CCCOc1ccc2ccccc2c1/C=C1\SC(=O)NC1=O	100*	1	7	2	i	/
COCC(C)NC(=O)c1ccc(N(C)C)cc1 (centres undefined)	i	-1	/	0	i	22
CCCOc1ccc2cc(-c3ccccn3)c(=O)oc2c1	i	-9	-5	-6	i	71*
Cc1onc(-c2ccccc2)c1C(=O)NNC(=S)NC(=O)c1ccc(Br)cc1	100*	/	-10	/	i	61
N#C/C(=C\c1ccc(O)c(O)c1)C(=O)Nc1ccccc1	i	6	/	14	-5.2*	12
CC1Oc2cc3oc4c(O)c(O)ccc4c(=O)c3c(O)c2C1(C)C (centres undefined)	100*	10	/	2	i	/
Cn1nc(-c2ccc(C(=O)Nc3cccnc3)cc2)c2ccccc2c1=O	i	0	2	2	i	20
COc1ccc(N=C2NC(=O)/C(=C/C=C/c3ccccc3)S2)cc1	i	-1	3	0	i	77*
COc1ccc(-c2c(C)nn3c(N)c(C#N)cnc23)cc1OC	i	-1	-10	11	i	42
O=[N+]([O-])c1ccc(NN=Cc2ccccc2O)nc1	/	/	/	/	i	/
COc1ccc(-c2csc(NC(=O)c3ccccc3OC)c2C(=O)O)cc1OC	i	-3	6	-3	i	/
COC(=O)c1c(C(=O)OC)c2cccc3cc(-c4ccccc4)c4ccc1c4n32	i	0	14	17	i	83*
CC1CCCN(S(=O)(=O)c2cccc(C(=O)NCC3CCCO3)c2)C1 (centres undefined)	/	-1	/	-2	i	/
O=S(=O)([N-]c1nc2ccccc2nc1-[n+]1ccccc1)c1ccccc1	i	2	10	-1	i	-14
Cc1cccc(C)c1-n1cccc1/C=C1/C(=N)N2C(=NC1=O)SN=C2S(C)(=O)=O	25*	-1	9	-2	i	39
Cc1cccc(N(C)S(=O)(=O)c2cccc3nsnc23)c1	i	0	-10	-2	i	94*
O=C(NCCO)c1ccc(CSc2nc3ccccc3[nH]2)cc1	i	4	-1	1	i	2
COc1ccc(CC(=O)N/N=C/c2cccn2-c2ccc([N+](=O)[O-])cc2)cc1OC	i	5	-12	-1	-12*	13
O=c1[nH]c(CSc2nc3ccccc3o2)nc2c1cnn2-c1ccccc1	i	-1	/	2	i	74*
CCc1ccc(CSc2nccn2-c2ccccc2)cc1	i	-2	/	-2	i	72*
CCOc1ccccc1C(=O)N1c2ccccc2Sc2ccccc21	100*	0	/	-2	i	-8
Cc1sc(/C=C2\C(=O)ON=C2c2ccccc2)cc1Br	i	0	1	-2	/	88*
COc1ccc(C(=O)Oc2cccc3cccnc23)cc1[N+](=O)[O-]	i	-1	-2	5	i	32
COc1ccc([N+](=O)[O-])cc1NS(=O)(=O)c1cc(C(=O)N2CCN(C)CC2)ccc1OC	/	4	/	-2	i	/
O=C(Nc1cccc(/C=C/c2nc3ccccc3c(=O)[nH]2)c1)c1ccccc1Cl	i	6	12	4	i	-12
SMILES	ANO1 block	UPR CHOP act	Lipid droplet	XBP1 UPR activ	ANO1 activ	CHOP inh
CCN1/C(=C/c2sc(-c3ccccc3C)c[n+]2C)Sc2ccccc21	/	/	-200	/	i	81*
Cc1cc(C)cc(NC(=O)c2cccn2-c2ncc(C(F)(F)F)cc2Cl)c1	i	1	/	0	i	74*
CC1CN(CCc2ccccc2)c2nc3c(c(=O)n(CC(N)=O)c(=O)n3C)n2C1 (centres undefined)	i	-1	-4	-4	i	/
Cc1ccc(N=C2NC(=O)/C(=C\c3ccsc3)S2)c(C)c1	i	4	20	1	i	72*
O=C(CSc1nc2ccccc2c(=O)n1-c1ccc(Cl)cc1)c1ccco1	i	-1	/	3	i	74*
CCOc1ccccc1C(=O)OCC(=O)Nc1cc(S(=O)(=O)N2CCOCC2)ccc1C	/	2	/	-3	-42*	/
O=C(Nc1ccccc1N1CCCC1)C1CCN(C(=O)c2ccc(F)cc2)CC1	i	-1	/	-2	i	/
CC(C)(C)CC(C)(C)c1ccc(OCCOCC[N+](C)(C)Cc2ccccc2)cc1	25*	3	/	-4	i	/
c1ccn2cc(-c3ccc4c(c3)OCCO4)nc2c1	i	-7	-14	-14	i	51
COc1nc(C)nc(NC(=O)NS(=O)(=O)c2ccc(C)cc2)n1	i	0	1	-1	i	22
Nc1nnc(-c2ccccc2)c(-c2ccccc2)n1	i	2	-1	8	i	4
CC(C)(C)OC(=O)N1CCN(C(=O)Nc2ccc3c(c2)OCCO3)CC1	i	0	/	0	i	-10
[O-][n+]1onc2c1CCc1c-2nn(-c2ccccc2Cl)[n+]1[O-]	i	-3	/	-9	i	96*
C/C(=N\Nc1nc(Cl)c(Cl)cc1Cl)c1ccc(S(=O)(=O)NCc2ccco2)cc1	i	-1	0	0	i	87*
Cc1ccc(N(CC(=O)NCc2ccccc2)C(=O)c2csnn2)c(C)c1	i	1	-4	-3	i	/
COc1ccc(CC(=O)Nc2cccc(-c3csc(C)n3)c2)cc1	i	-1	14	2	i	11
CCOc1ccc(NC(=O)c2cc3ccccc3cc2O)cc1	i	4	-1	3	i	75*
COc1cccc(CNC(=O)CN(C)S(=O)(=O)c2ccc3c(c2)n(C)c(=O)c(=O)n3C)c1	i	1	?	-3	i	/
CCOCCCNC(=S)Nc1ccc2nc(N3CCOCC3)cc(C)c2c1	i	0	-11	-1	i	/
O=C(NCCc1ccccc1)C1COc2ccccc2O1 (centres undefined)	i	2	/	0	i	/
